Source: ChEMBL document CHEMBL1142179, “Association of fluconazole area under the concentration-time curve/MIC and dose/MIC ratios with mortality in nonneutropenic patients with candidemia” (2007)
Values after ≈ are worked out from the molar mass of the structure shown.

Tests used:
Type in all cases: functional
[1] = organism: Homo sapiens; assay: Mortality rate in Candida glabrata infected candidemia patient
Procedure, shortened: (§1)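 Subjects were adults (≥18 y) hospitalized >48 h before a Candida-positive blood culture, enrolled 2002–2005 at two hospitals, and treated with fluconazole. Patients were excluded if fluconazole started >24 h before culture or >2 days after it. Species was identified by Vitek YBC or API 20C Aux. Mortality is given per infecting species.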

[2] = organism: Homo sapiens; assay: Ratio of weight normalized daily dose in non-surviving candidemia patient to MIC at 48 hrs against Candida species
Procedure, shortened: (§2)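 MICs for patient Candida blood isolates were measured by CLSI M27-A2 microdilution in RPMI 1640-2% dextrose with 0.165 M MOPS, pH 7.0. Fluconazole was tested at 0.5–256 μg/ml in doubling dilutions, incubated at 35°C, and read at 24 h and 48 h by marked turbidity reduction. The fluconazole dose in mg/kg body weight was divided by the 24-h or 48-h MIC.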

[3] = tested on: Nakaseomyces glabratus; assay: Ratio of weight normalized daily dose in candidemia patient to MIC against Candida glabrata; procedure, shortened: as §2
[4] = organism: Homo sapiens; assay: Mortality rate stratified by 24 hrs MIC in susceptible Candida species infected patient
Procedure, shortened: (§3)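 Patients were fluconazole-treated nonneutropenic adults with candidemia. Isolate MICs were obtained by CLSI M27-A2 broth microdilution, read at 24 or 48 h. Patients were grouped by susceptibility breakpoint category. Mortality was compared by chi-square analysis.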

[5] = tested on: Nakaseomyces glabratus; assay: Ratio of AUC in candidemia patient to MIC against Candida glabrata
Procedure, shortened: (§4)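 Bloodstream Candida isolates came from hospitalized adults treated with fluconazole. MICs were measured by CLSI M27-A2 broth microdilution in RPMI 1640-2% dextrose with 0.165 M MOPS, pH 7.0. Fluconazole was tested in doubling dilutions of 0.5–256 μg/ml at 35°C, read at 24 and 48 h as a marked drop in turbidity. AUC is the individual dose divided by clearance estimated from creatinine clearance. The ratio is AUC divided by the 24- or 48-h MIC.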

[6] = tested on: Candida albicans; assay: Antimicrobial activity against Candida albicans at 24 hrs
Procedure, shortened: (§5)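 Bloodstream isolates from hospitalized candidemia patients, stored at −70°C and subcultured overnight on Sabouraud dextrose agar. Tested by CLSI M27-A2 broth microdilution in RPMI 1640-2% dextrose with 0.165 M MOPS, pH 7.0. Fluconazole was given as serial doubling dilutions from 0.5 to 256.0 μg/ml. Inoculum was a 0.5 McFarland suspension diluted to 2×. Plates were incubated at 35°C. MIC was read at 24 and 48 h as a marked reduction in turbidity, with ATCC 6258 and ATCC 22019 as QC strains.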

[7] = organism: Homo sapiens; assay: Mortality rate in Candida albicans infected candidemia patient; procedure, shortened: as §1
[8] = tested on: Candida albicans; assay: Ratio of weight normalized daily dose in candidemia patient to MIC at 24 hrs against Candida albicans
Procedure, shortened: (§6)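 Fluconazole daily dose (mg/kg) of each nonneutropenic candidemia patient divided by the MIC of their bloodstream isolate. MIC by CLSI M27-A2 broth microdilution in RPMI 1640-2% dextrose, 0.165 M MOPS, pH 7.0. Serial doubling dilutions ran 0.5–256.0 μg/ml. Inoculum was a 0.5 McFarland suspension diluted to 2×. Incubated at 35°C; MIC read at 24 and 48 h as marked turbidity reduction.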

[9] = tested on: Candida albicans; assay: Ratio of weight normalized daily dose in candidemia patient to MIC against Candida albicans; procedure, shortened: as §6
[10] = tested on: Candida; assay: Ratio of AUC in non-surviving candidemia patient to MIC at 48 hrs against Candida species; procedure, shortened: as §4
[11] = tested on: Candida tropicalis; assay: Ratio of AUC in candidemia patient to MIC against Candida tropicalis; procedure, shortened: as §4
[12] = organism: Homo sapiens; assay: Mortality rate in Candida lusitaniae infected candidemia patient; procedure, shortened: as §1
[13] = tested on: Candida parapsilosis; assay: Antimicrobial activity against Candida parapsilosis at 24 hrs; settings: Lodderomyces parapsilosis; procedure, shortened: as §5
[14] = tested on: Candida tropicalis; assay: Ratio of weight normalized daily dose in candidemia patient to MIC against Candida tropicalis; procedure, shortened: as §2
[15] = tested on: Nakaseomyces glabratus; assay: Antimicrobial activity against Candida glabrata at 48 hrs; procedure, shortened: as §5
[16] = organism: Homo sapiens; assay: Mortality rate stratified by 24 hrs MIC in dose-dependently susceptible Candida species infected patient; procedure, shortened: as §3
[17] = organism: Homo sapiens; assay: Mortality rate stratified by 48 hrs MIC in dose-dependently susceptible Candida species infected patient; procedure, shortened: as §3
[18] = tested on: Candida parapsilosis; assay: Antimicrobial activity against Candida parapsilosis at 48 hrs; settings: Lodderomyces parapsilosis; procedure, shortened: as §5
[19] = tested on: Candida; assay: Ratio of weight normalized daily dose in surviving candidemia patient to MIC at 48 hrs against Candida species; procedure, shortened: as §2
[20] = tested on: Clavispora lusitaniae; assay: Antimicrobial activity against Candida lusitaniae at 48 hrs; procedure, shortened: as §5
[21] = tested on: Candida albicans; assay: Ratio of weight normalized daily dose in candidemia patient to MIC at 48 hrs against Candida albicans; procedure, shortened: as §6
[22] = tested on: Nakaseomyces glabratus; assay: Ratio of weight normalized daily dose in candidemia patient to MIC at 24 hrs against Candida glabrata; procedure, shortened: as §2
[23] = tested on: Candida albicans; assay: Ratio of AUC in candidemia patient to MIC against Candida albicans; procedure, shortened: as §4
[24] = tested on: Candida tropicalis; assay: Antimicrobial activity against Candida tropicalis at 48 hrs; procedure, shortened: as §5
[25] = tested on: Candida albicans; assay: Antimicrobial activity against Candida albicans at 48 hrs; procedure, shortened: as §5
[26] = tested on: Candida tropicalis; assay: Antimicrobial activity against Candida tropicalis at 24 hrs; procedure, shortened: as §5
[27] = tested on: Candida; assay: Ratio of AUC in surviving candidemia patient to MIC at 48 hrs against Candida species; procedure, shortened: as §4
[28] = tested on: Candida parapsilosis; assay: Ratio of weight normalized daily dose in candidemia patient to MIC against Candida parapsilosis; procedure, shortened: as §2
[29] = organism: Homo sapiens; assay: Mortality rate stratified by 48 hrs MIC in susceptible Candida species infected patient; procedure, shortened: as §3
[30] = organism: Homo sapiens; assay: Mortality rate in Candida parapsilosis infected candidemia patient; procedure, shortened: as §1
[31] = tested on: Nakaseomyces glabratus; assay: Ratio of weight normalized daily dose in candidemia patient to MIC at 48 hrs against Candida glabrata; procedure, shortened: as §2
[32] = tested on: Clavispora lusitaniae; assay: Ratio of AUC in candidemia patient to MIC against Candida lusitaniae; procedure, shortened: as §4
[33] = organism: Homo sapiens; assay: Mortality rate in Candida tropicalis infected candidemia patient; procedure, shortened: as §1
[34] = tested on: Nakaseomyces glabratus; assay: Antimicrobial activity against Candida glabrata at 24 hrs; procedure, shortened: as §5
[35] = organism: Homo sapiens; assay: Mortality rate stratified by 48 hrs MIC in resistant Candida species infected patient; procedure, shortened: as §3
[36] = tested on: Clavispora lusitaniae; assay: Ratio of weight normalized daily dose in candidemia patient to MIC against Candida lusitaniae; procedure, shortened: as §2
[37] = organism: Homo sapiens; assay: Mortality rate stratified by 24 hrs MIC in resistant Candida species infected patient; procedure, shortened: as §3
[38] = tested on: Candida parapsilosis; assay: Ratio of AUC in candidemia patient to MIC against Candida parapsilosis; procedure, shortened: as §4
[39] = tested on: Candida; assay: Ratio of weight normalized daily dose in surviving candidemia patient to MIC at 24 hrs against Candida species
Procedure, shortened: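 Weight-normalized fluconazole daily dose (mg/kg) was divided by the isolate MIC read at 24 h (CLSI M27-A2 broth microdilution, 35°C). Ratios were log10-transformed before analysis. Surviving patients were compared with nonsurvivors, with logistic regression used against mortality.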

[40] = tested on: Clavispora lusitaniae; assay: Antimicrobial activity against Candida lusitaniae at 24 hrs; procedure, shortened: as §5
[41] = tested on: Candida; assay: Ratio of weight normalized daily dose in non-surviving candidemia patient to MIC at 24 hrs against Candida species; procedure, shortened: as §2
[42] = tested on: Candida; assay: Ratio of AUC in surviving candidemia patient to MIC at 24 hrs against Candida species; procedure, shortened: as §4

SMILES: OC(Cn1cncn1)(Cn1cncn1)c1ccc(F)cc1F [FLUCONAZOLE]
- Activity [1]: 36.4%
- Ratio [2]: 6.1
- Ratio [3]: 1.9
- Activity [4]: 18%
- RatioAUC/MIC [5]: 182
- MIC50 [6]: 0.25 µg/mL (≈ 0.816 µM)
- Activity [7]: 16.3%
- Ratio [8]: 15.39
- Ratio [9]: 15.4
- Ratio [10]: 496
- RatioAUC/MIC [11]: 657
- Activity [12]: 33.3%
- MIC50 [13]: 1.25 µg/mL (≈ 4.08 µM)
- Ratio [14]: 11.4
- MIC50 [15]: 0.5 µg/mL (≈ 1.63 µM)
- MIC90 [15]: 8 µg/mL (≈ 26.1 µM)
- Activity [16]: 50%
- Activity [17]: 50%
- MIC50 [18]: 0.5 µg/mL (≈ 1.63 µM)
- MIC90 [18]: 8 µg/mL (≈ 26.1 µM)
- Ratio [19]: 10.7
- MIC50 [20]: 0.5 µg/mL (≈ 1.63 µM)
- MIC90 [20]: 8 µg/mL (≈ 26.1 µM)
- Ratio [21]: 13.17
- Ratio [22]: 1.88
- RatioAUC/MIC [23]: 946
- MIC50 [24]: 0.5 µg/mL (≈ 1.63 µM)
- MIC90 [24]: 8 µg/mL (≈ 26.1 µM)
- MIC50 [25]: 0.5 µg/mL (≈ 1.63 µM)
- MIC90 [25]: 8 µg/mL (≈ 26.1 µM)
- MIC50 [26]: 1 µg/mL (≈ 3.27 µM)
- Ratio [27]: 614
- Ratio [28]: 10.7
- Activity [29]: 18%
- Activity [30]: 0%
- Ratio [31]: 1.51
- RatioAUC/MIC [32]: 232
- Activity [33]: 0%
- MIC50 [34]: 4 µg/mL (≈ 13.1 µM)
- Activity [35]: 50%
- Ratio [36]: 3.3
- Activity [37]: 50%
- RatioAUC/MIC [38]: 635
- Activity [39]: 13.3
- MIC50 [40]: 2 µg/mL (≈ 6.53 µM)
- Ratio [41]: 7
- Ratio [42]: 775
